# Key:
# [1] = target: T1, MAO A (monoamine oxidase A) (Rattus norvegicus, UniProt P21396); assay: (§1) Inhibitory activity against monoamine oxidase A (MAO A) from rat brain using a radiometric procedure with [3H]5-HT at 10 uM; details: rat brain monoamine oxidase A preparation, probe [3H]5-HT
# T1 sequence (P21396 whole entry): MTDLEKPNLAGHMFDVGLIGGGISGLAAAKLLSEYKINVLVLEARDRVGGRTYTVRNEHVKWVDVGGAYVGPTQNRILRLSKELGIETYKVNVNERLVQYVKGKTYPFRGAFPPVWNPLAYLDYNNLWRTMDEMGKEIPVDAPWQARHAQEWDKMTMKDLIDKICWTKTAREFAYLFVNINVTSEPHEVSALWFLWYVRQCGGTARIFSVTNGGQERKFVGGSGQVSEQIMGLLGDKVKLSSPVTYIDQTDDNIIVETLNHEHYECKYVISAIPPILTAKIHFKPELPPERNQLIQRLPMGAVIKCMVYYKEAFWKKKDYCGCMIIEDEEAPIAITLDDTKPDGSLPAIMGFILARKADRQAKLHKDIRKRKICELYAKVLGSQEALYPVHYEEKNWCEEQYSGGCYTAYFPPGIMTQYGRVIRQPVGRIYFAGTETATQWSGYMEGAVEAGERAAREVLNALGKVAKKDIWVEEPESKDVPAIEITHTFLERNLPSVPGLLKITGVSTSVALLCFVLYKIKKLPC
# Summary of the method: (§2)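 Rat brain mitochondrial MAO extract was preincubated with or without inhibitor for 15 min at 37 °C in 50 mM potassium phosphate, pH 7.4. […] Blanks contained 2 mM pargyline. Reactions were stopped with HCl, products extracted into ethyl acetate/toluene and counted by scintillation. Triplicates were averaged as % inhibition, and IC50 was taken from % inhibition vs log concentration.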
# [2] = target: T1, MAO A (monoamine oxidase A); assay: (§3) Inhibitory activity against monoamine oxidase A (MAO A) from rat brain using a radiometric procedure with [3H]5-HT at 1 uM; details: rat brain monoamine oxidase A preparation, probe [3H]5-HT; summary of the method: as §2
# [3] = target: T2, MAO B (monoamine oxidase B) (Rattus norvegicus, UniProt P19643); assay: (§4) Inhibitory activity against monoamine oxidase B (MAO B) from rat brain using a radiometric procedure with [14C]phenylethylamine at 1 uM; details: rat brain monoamine oxidase B preparation, probe [14C]phenylethylamine
# T2 sequence (P19643 whole entry): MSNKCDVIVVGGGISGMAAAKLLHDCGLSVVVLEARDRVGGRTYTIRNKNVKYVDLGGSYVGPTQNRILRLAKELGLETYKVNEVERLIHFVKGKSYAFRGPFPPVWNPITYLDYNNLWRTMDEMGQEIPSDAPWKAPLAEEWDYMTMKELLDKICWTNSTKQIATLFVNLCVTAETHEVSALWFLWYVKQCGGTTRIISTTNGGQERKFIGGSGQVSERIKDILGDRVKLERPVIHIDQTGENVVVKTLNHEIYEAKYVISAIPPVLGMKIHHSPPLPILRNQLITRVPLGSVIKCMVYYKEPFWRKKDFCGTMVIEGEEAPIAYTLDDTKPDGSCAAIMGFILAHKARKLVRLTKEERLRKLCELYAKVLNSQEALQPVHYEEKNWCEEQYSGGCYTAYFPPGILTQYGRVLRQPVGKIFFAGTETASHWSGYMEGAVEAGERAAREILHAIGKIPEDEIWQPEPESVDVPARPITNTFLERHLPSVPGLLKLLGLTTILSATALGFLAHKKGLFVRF
# Summary of the method: (§5)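 Rat brain mitochondrial MAO extract was preincubated ± inhibitor for 15 min at 37 °C in 50 mM potassium phosphate, pH 7.4. […] Pargyline (2 mM) defined blanks. Acid stop, ethyl acetate/toluene extraction and scintillation counting followed. Triplicate means gave % inhibition, and IC50 was extrapolated from % inhibition vs log concentration plots.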
# [4] = target: T2, MAO B (monoamine oxidase B); assay: Inhibitory activity against monoamine oxidase B (MAO B) from rat brain using a radiometric procedure with [14C]- phenethylamine at 1 uM; details: rat brain monoamine oxidase B preparation, probe [14C]-phenethylamine; summary of the method: as §5
# [5] = target: T1, MAO A (monoamine oxidase A); assay: Inhibitory activity against monoamine oxidase A (MAO A) from rat brain using a radiometric procedure with [3H]- serotonin at 1 uM; details: rat brain monoamine oxidase A preparation, probe [3H]-serotonin; summary of the method: as §2
# [6] = target: T3, Amine oxidase [flavin-containing] A (Rattus norvegicus, UniProt P21396); assay: as §3; summary of the method: as §2
# T3 sequence (P21396 whole entry): T1 sequence (P21396 whole entry)
# [7] = target: T4, Amine oxidase [flavin-containing] B (Rattus norvegicus, UniProt P19643); assay: as §4; summary of the method: as §5
# T4 sequence (P19643 whole entry): T2 sequence (P19643 whole entry)
# [8] = target: T3, Amine oxidase [flavin-containing] A; assay: Inhibitory activity against monoamine oxidase A (MAO A) from rat brain using a radiometric procedure with [3H]5-HT; summary of the method: as §2
# [9] = target: T4, Amine oxidase [flavin-containing] B; assay: Inhibitory activity against monoamine oxidase B (MAO B) from rat brain using a radiometric procedure with [14C]- phenethylamine.; summary of the method: as §5
# [10] = target: T3, Amine oxidase [flavin-containing] A; assay: Inhibitory activity against monoamine oxidase A (MAO A) from rat brain using a radiometric procedure with [3H]- serotonin.; summary of the method: as §2
# [11] = target: T2, MAO B (monoamine oxidase B); assay: Inhibitory activity against monoamine oxidase B (MAO B) from rat brain using a radiometric procedure with [14C]phenylethylamine at 0.3 uM; details: rat brain monoamine oxidase B preparation, probe [14C]phenylethylamine; summary of the method: as §5
# [12] = target: T2, MAO B (monoamine oxidase B); assay: Inhibitory activity against monoamine oxidase B (MAO B) from rat brain using a radiometric procedure with [14C]- phenethylamine at 10 uM; details: rat brain monoamine oxidase B preparation, probe [14C]-phenethylamine; summary of the method: as §5
# [13] = target: T2, MAO B (monoamine oxidase B); assay: (§6) Inhibitory activity against monoamine oxidase B (MAO B) from rat brain using a radiometric procedure with [14C]phenylethylamine at 10 uM; details: rat brain monoamine oxidase B preparation, probe [14C]phenylethylamine; summary of the method: as §5
# [14] = target: T4, Amine oxidase [flavin-containing] B; assay: Inhibitory activity against monoamine oxidase B (MAO B) from rat brain using a radiometric procedure with [14C]- phenethylamine at<10 uM; summary of the method: as §5
# [15] = target: T1, MAO A (monoamine oxidase A); assay: Inhibitory activity against monoamine oxidase A (MAO A) from rat brain using a radiometric procedure with [3H]- serotonin at 10 uM; details: rat brain monoamine oxidase A preparation, probe [3H]-serotonin; summary of the method: as §2
# [16] = target: T4, Amine oxidase [flavin-containing] B; assay: as §6; summary of the method: as §5
# [17] = target: T3, Amine oxidase [flavin-containing] A; assay: as §1; summary of the method: as §2
# [18] = target: T2, MAO B (monoamine oxidase B); assay: Inhibitory activity against monoamine oxidase B (MAO B) from rat brain using a radiometric procedure with [14C]phenylethylamine at 0.1 uM; details: rat brain monoamine oxidase B preparation, probe [14C]phenylethylamine; summary of the method: as §5
# [19] = target: T2, MAO B (monoamine oxidase B); assay: Inhibitory activity against monoamine oxidase B (MAO B) from rat brain using a radiometric procedure with [14C]- phenethylamine at 0.1 uM; details: rat brain monoamine oxidase B preparation, probe [14C]-phenethylamine; summary of the method: as §5
# [20] = target: T1, MAO A (monoamine oxidase A); assay: Inhibitory activity against monoamine oxidase A (MAO A) from rat brain using a radiometric procedure with [3H]- serotonin at 0.1 uM; details: rat brain monoamine oxidase A preparation, probe [3H]-serotonin; summary of the method: as §2
smiles,measurement,setting,value
Nc1ccc2[nH]c(=O)c3ccccc3c2c1,inhibition,[1],0%
CC(=O)Nc1ccc2[nH]c(=O)c3ccccc3c2c1,inhibition,[2],0%
same,inhibition at 1 µM,[3],11%
CC(=O)Nc1ccc2[nH]ccc2c1,inhibition at 1 µM,[4],0%
same,inhibition at 1 µM,[5],0%
CC(=O)Nc1ccc2c(c1)S(=O)(=O)c1ccccc1N2C,inhibition,[2],60%
same,inhibition at 1 µM,[3],18%
CCCC(=O)Nc1ccc2c(c1)[nH]c1ccccc12,inhibition,[2],36%
CC(=O)Nc1ccc2c3ccccc3n(CCCN3CCN(C)CC3)c2c1,inhibition,[1],80%
CC(=O)Nc1ccc2[nH]c(C)c(C)c2c1,inhibition,[6],< 1%
same,inhibition,[7],42%
CC(=O)NCCc1ccc2c(c1)c1ccccc1n2C,inhibition,[2],50%
same,inhibition at 1 µM,[3],0%
CC(=O)Nc1ccc2c(c1)S(=O)(=O)c1ccccc1C2,inhibition,[2],17%
same,inhibition at 1 µM,[3],49%
CC(=O)Nc1ccc2c(c1)C(O)c1ccccc1-2 (centres undefined),IC50,[8],300 nM
CC(=O)Nc1ccc2c(c1)c(O)nc1ccccc12,inhibition,[2],55%
same,inhibition at 1 µM,[3],0%
CC(=O)Nc1ccc2c(c1)C(=O)c1ccccc1C2=O,IC50,[9],3500 nM
same,IC50,[10],160 nM
CC(=O)Nc1ccc2c(O)c3ccccc3nc2c1,inhibition,[2],72%
same,inhibition at 1 µM,[3],21%
CC(=O)Nc1ccc2c(c1)oc(=O)c1ccccc12,inhibition at 1 µM,[4],8%
same,IC50,[10],40 nM
CCC(=O)Nc1ccc2c(c1)-c1ccccc1S2(=O)=O,IC50,[8],1200 nM
CC(=O)Nc1ccc2c(c1)N(C(C)=O)CC2,inhibition,[2],37%
same,inhibition at 1 µM,[3],-27%
CCc1ccc2c(c1)C(=O)c1ccc(NC(C)=O)cc1S2(=O)=O,inhibition at 0.3 µM,[11],15%
same,IC50,[8],10 nM
CC(=O)Nc1ccc2c3c([nH]c2c1)CCCC3,inhibition,[2],35%
same,inhibition at 1 µM,[3],0%
CC(=O)Nc1ccc2c(c1)C(=O)c1ccccc1-2,inhibition at 1 µM,[3],3%
same,IC50,[8],40 nM
O=CNc1ccc2c(c1)[nH]c1ccccc12,IC50,[8],1100 nM
Nc1ccc2c(c1)-c1ccccc1S2(=O)=O,IC50,[8],1000 nM
CC(=O)Nc1ccc2[nH]c3ccccc3c2c1,inhibition at 10 µM,[12],37%
CCCc1ccc2c(c1)S(=O)(=O)c1cc(NC(C)=O)ccc1C2=O,IC50,[8],20 nM
same,inhibition at 10 uM,[13],-7%
CC(=O)Nc1cc2c(ccc3ccccc32)oc1=O,inhibition at 1 µM,[4],12%
same,inhibition at 1 µM,[5],10%
CC(=O)N(C)c1ccc2c(c1)-c1ccccc1S2(=O)=O,inhibition,[2],0%
CC(=O)Nc1cc2ccccc2oc1=O,inhibition,[14],53%
same,inhibition at 1 µM,[5],5%
CC(=O)Nc1ccc(Nc2ccccc2)c(NC(C)=O)c1,inhibition at 10 µM,[12],4%
same,inhibition at 10 µM,[15],4%
CC(=O)Nc1ccc2c(c1)oc1ccccc12,IC50,[8],300 nM
CC(=O)Nc1ccc2c(c1)S(=O)(=O)c1ccccc1C2=O,inhibition at 1 µM,[3],-1%
same,IC50,[8],60 nM
CC(=O)Nc1ccc2c(c1)C(=O)c1cc([N+](=O)[O-])ccc1-2,IC50,[8],1300 nM
CC(=O)Nc1ccc2c(c1)S(=O)(=O)c1ccc(C)cc1C2=O,IC50,[8],700 nM
CC(=O)Nc1nc2cc(C)c(C)cc2[nH]1,inhibition at 10 uM,[13],18%
same,inhibition,[1],50%
CC(=O)Nc1ccc2c(c1)CCC2,inhibition,[2],13%
same,inhibition at 1 µM,[3],37%
CC(=O)Nc1ccc2c(cnn2C(C)=O)c1,inhibition at 1 µM,[4],27%
same,inhibition at 1 µM,[5],4%
CC(=O)Nc1ccc2c(c1)S(=O)(=O)c1ccccc1N2,inhibition,[16],22%
same,inhibition,[17],74%
CC(=O)Nc1cccc(Nc2ccccc2)c1,inhibition at 10 µM,[15],44%
O=CN(C=O)c1ccc2c(c1)S(=O)(=O)c1ccccc1C2=O,inhibition at 10 uM,[13],3%
same,inhibition,[1],18%
CC(=O)Nc1ccc2c(c1)S(=O)(=O)c1ccccc1O2,inhibition at 0.1 µM,[18],0%
same,IC50,[8],14 nM
CC(=O)Nc1ccc2c(c1)[nH]c1ccc(Br)cc12,inhibition,[2],61%
NC(=O)Nc1ccc2c(c1)[nH]c1ccccc12,inhibition,[2],74%
same,inhibition at 1 µM,[3],26%
CC(=O)Nc1nc2ccccc2[nH]1,inhibition at 10 uM,[13],-2%
same,inhibition,[1],8%
CC(=O)Nc1ccc2c3ccccc3n(C)c2c1,IC50,[8],30 nM
CC(=O)NCc1ccc2c(c1)c1ccccc1n2C,inhibition,[2],16%
same,inhibition at 1 µM,[3],30%
CC(=O)Nc1ccc2c(c1)-c1ccccc1S2(=O)=O,inhibition at 1 µM,[3],13%
same,IC50,[8],260 nM
NC(=O)Nc1ccccc1-c1ccccc1,inhibition at 10 uM,[13],13%
same,inhibition,[1],22%
CC(=O)Nc1ccc2c(c1)COCO2,inhibition at 10 uM,[13],22%
same,inhibition,[1],42%
CC(=O)Nc1nc2cc(C)c(C)cc2s1,inhibition at 10 uM,[13],38%
same,inhibition,[1],54%
O=CNc1ccc2c(c1)-c1ccccc1S2(=O)=O,IC50,[8],1000 nM
CC(=O)Nc1ccc2c(c1)C(=O)c1ccccc1S2(=O)=O,inhibition at 1 µM,[3],39%
same,IC50,[8],120 nM
CC(=O)Nc1ccc2c3c([nH]c2c1)CCC(C)(C=O)C3 (centres undefined),inhibition at 1 µM,[4],11%
same,inhibition at 1 µM,[5],0%
CC(=O)Nc1cccc2c1C(=O)c1ccccc1C2=O,inhibition at 1 µM,[5],12%
CNc1ccc2c(c1)-c1ccccc1S2(=O)=O,inhibition,[2],34%
CC(=O)Nc1ccc2oc(=O)c3ccccc3c2c1,inhibition at 0.1 µM,[19],23%
same,inhibition at 0.1 uM,[20],10%
CC(=O)Nc1ccc(Oc2ccc(CS(C)(=O)=O)cc2)cc1,inhibition,[2],31%
same,inhibition at 1 µM,[3],25%
CC(=O)Nc1ccc2c(c1)S(=O)(=O)c1cc(NC(C)=O)ccc1N2C,inhibition,[6],2%
same,inhibition,[7],7%
CC(=O)NC(C)c1ccc2c(c1)[nH]c1ccccc12 (centres undefined),inhibition,[2],7%
same,inhibition at 1 µM,[3],20%

# Reference: ChEMBL document CHEMBL1127802, “Selective inhibitors of monoamine oxidase. 2. Arylamide SAR” (J Med Chem, 1994)
